Results as given in ChEMBL document CHEMBL3132745, “Synthesis and Antimicrobial Activities of His(2-aryl)-Arg and Trp-His(2-aryl) Classes of Dipeptidomimetics” (Medchemcomm, 2014).
Converted amounts (≈) assume the structure as drawn. The source made the active and inactive calls.

Key:
LLC-PK1 = experiment: Cytotoxicity against pig LLC-PK1 cells assessed as cell viability after 48 hrs by neutral red uptake assay; assay type: cell-based, Sus scrofa; conditions: llc-pk1, 48 h
In short: (§1)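 Neutral red uptake assay on human cancer lines (SK-MEL, KB, BT-549, SK-OV-3) and noncancerous mammalian cells (VERO, LLC-PK1). Highest tested concentration was 10 µg/mL.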

SK-OV-3 = experiment: Cytotoxicity against human SKOV3 cells assessed as cell viability after 48 hrs by neutral red uptake assay; assay type: cell-based; conditions: sk-ov-3, 48 h; in short: as §1
KB = experiment: Cytotoxicity against human KB cells assessed as cell viability after 48 hrs by neutral red uptake assay; assay type: cell-based; in short: as §1
Aspergillus fumigatus = experiment: Antifungal activity against Aspergillus fumigatus assessed as growth inhibition; assay type: functional, organism-based
Nakaseomyces glabratus = experiment: Antifungal activity against Candida glabrata assessed as growth inhibition; assay type: functional, organism-based
Pichia kudriavzevii = experiment: Antifungal activity against Candida krusei assessed as growth inhibition; assay type: functional, organism-based
Candida albicans = experiment: Antifungal activity against Candida albicans assessed as growth inhibition; assay type: functional, organism-based
Staphylococcus aureus [1] = experiment: Antibacterial activity against methicillin-resistant Staphylococcus aureus ATCC 33591 assessed as growth inhibition after 16-20 hrs by CLSI method; assay type: functional, organism-based
SK-MEL = experiment: Cytotoxicity against human SK-MEL cells assessed as cell viability after 48 hrs by neutral red uptake assay; assay type: cell-based; in short: as §1
Escherichia coli = experiment: Antibacterial activity against Escherichia coli ATCC 35218 assessed as growth inhibition after 16-20 hrs by CLSI method; assay type: functional, organism-based
Cryptococcus neoformans = experiment: Antifungal activity against Cryptococcus neoformans ATCC 90113 assessed as growth inhibition after 70-74 hrs by CLSI method; assay type: functional, organism-based
BT-549 = experiment: Cytotoxicity against human BT549 cells assessed as cell viability after 48 hrs by neutral red uptake assay; assay type: cell-based; conditions: bt-549, 48 h; in short: as §1
Vero = experiment: Cytotoxicity against african green monkey Vero cells assessed as cell viability after 48 hrs by neutral red uptake assay; assay type: cell-based; conditions: chlorocebus sabaeus; in short: as §1
Staphylococcus aureus [2] = experiment: Antibacterial activity against Staphylococcus aureus ATCC 29213 assessed as growth inhibition after 16-20 hrs by CLSI method; assay type: functional, organism-based
[3] = Cryptococcus neoformans, ATCC 90113, read-out: IC50

| Compound | Activity (LLC-PK1) | Activity (SK-OV-3) | Activity (KB) | growth inhibition (GI) (Aspergillus fumigatus) | growth inhibition (GI) (Nakaseomyces glabratus) | growth inhibition (GI) (Pichia kudriavzevii) | growth inhibition (GI) (Candida albicans) | IC50 (Staphylococcus aureus [1]) | MBC (Staphylococcus aureus [1]) | MIC (Staphylococcus aureus [1]) | Activity (SK-MEL) | growth inhibition (GI) (Escherichia coli) | IC50 (Cryptococcus neoformans) | MFC (Cryptococcus neoformans) | MIC (Cryptococcus neoformans) | Activity (BT-549) | Activity (Vero) | IC50 (Staphylococcus aureus [2]) | MBC (Staphylococcus aureus [2]) | MIC (Staphylococcus aureus [2]) | other results |
| --- | --- | --- | --- | --- | --- | --- | --- | --- | --- | --- | --- | --- | --- | --- | --- | --- | --- | --- | --- | --- | --- |
| CC(C)(C)OC(=O)N[C@@H](Cc1c[nH]c2ccccc12)C(=O)N[C@@H](Cc1c[nH]c(-c2ccc(C(C)(C)C)cc2)n1)C(=O)NCc1ccccc1 | > 10 µg/mL | > 10 µg/mL | > 10 µg/mL | inactive | inactive | inactive | inactive | Not Active | inactive | inactive | > 10 µg/mL | inactive | Not Active | inactive | inactive | > 10 µg/mL | > 10 µg/mL | 10.2 mg/L (≈ 15.3 µM) | inactive | inactive |  |
| COC(=O)[C@H](Cc1c[nH]c(-c2ccc(C(C)(C)C)cc2)n1)NC(=O)[C@H](Cc1c[nH]c2ccccc12)NC(=O)OC(C)(C)C | > 10 µg/mL | > 10 µg/mL | > 10 µg/mL | inactive | inactive | inactive | inactive | Not Active | inactive | inactive | > 10 µg/mL | inactive |  | inactive | inactive | > 10 µg/mL | > 10 µg/mL | 15.1 mg/L (≈ 25.6 µM) | inactive | inactive | IC50 (Cryptococcus neoformans; [3]): 18.7 mg/L (≈ 31.8 µM) |
| COC(=O)[C@H](CCCNC(=N)N)NC(=O)[C@H](Cc1c[nH]c(-c2ccccc2)n1)NC(=O)OC(C)(C)C | > 10 µg/mL | > 10 µg/mL | > 10 µg/mL | inactive | inactive | inactive | inactive |  |  |  | > 10 µg/mL | inactive |  | inactive | inactive | > 10 µg/mL | > 10 µg/mL |  |  |  | IC50 (Cryptococcus neoformans; [3]): 16.6 mg/L (≈ 33.1 µM) |
| COc1ccc(-c2nc(C[C@H](NC(=O)[C@H](Cc3c[nH]c4ccccc34)NC(=O)OC(C)(C)C)C(=O)NCc3ccccc3)c[nH]2)cc1 | > 10 µg/mL | > 10 µg/mL | > 10 µg/mL | inactive | inactive | inactive | inactive |  |  |  | > 10 µg/mL | inactive | Not Active | inactive | inactive | > 10 µg/mL | > 10 µg/mL |  |  |  |  |
